Measured values from different studies.
Protocols differ between the studies behind these lines.
Target: Protein kinase C iota type (PRKCI, Homo sapiens, UniProt P41743)
Sequence (P41743 1-596, as in one of the studies): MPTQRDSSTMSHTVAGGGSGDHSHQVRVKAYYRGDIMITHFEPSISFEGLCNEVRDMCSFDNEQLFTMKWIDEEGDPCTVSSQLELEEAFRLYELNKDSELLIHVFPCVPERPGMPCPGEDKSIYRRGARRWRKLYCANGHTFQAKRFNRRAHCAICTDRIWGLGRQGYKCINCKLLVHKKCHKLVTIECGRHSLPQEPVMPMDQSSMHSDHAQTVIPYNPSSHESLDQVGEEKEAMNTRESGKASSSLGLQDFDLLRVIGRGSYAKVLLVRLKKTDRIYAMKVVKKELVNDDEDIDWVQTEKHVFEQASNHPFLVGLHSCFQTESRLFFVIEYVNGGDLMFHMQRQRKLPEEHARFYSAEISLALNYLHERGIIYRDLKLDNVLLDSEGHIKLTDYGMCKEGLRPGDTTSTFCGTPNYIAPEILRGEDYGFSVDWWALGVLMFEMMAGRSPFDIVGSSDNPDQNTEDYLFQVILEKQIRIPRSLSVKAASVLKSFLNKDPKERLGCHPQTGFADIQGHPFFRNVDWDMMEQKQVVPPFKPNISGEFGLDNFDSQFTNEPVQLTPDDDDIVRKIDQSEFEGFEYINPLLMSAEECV

For CC(C)(O)[C@H]1CC[C@H](Nc2ccc3ncc(-c4cccc(C(F)(F)F)c4)n3n2)CC1, the remaining activity was 128% (enzyme activity, inhibitor; 1 µM).
The inhibition of COc1cc(-c2cc(-c3ccc(N4CCNCC4)cc3)cnc2C)cc(OC)c1OC is reported as 18% (enzyme activity, inhibitor; 1 µM).
For CCC(=O)N[C@@H]1CC[C@H](C(=O)N(C)c2ccc(-c3nc4ccccc4o3)cc2)C1, the remaining binding was 84% (cell-free assay, competition with immobilised ligand; 1 µM).
O=C(Nc1cnn(-c2csc(C(=O)NC3COC3)c2)c1)Nc1ccccc1Cl has a remaining activity of 95.5% (enzyme activity, inhibitor; 5 µM).
CN1CC(Oc2cnc(C#N)cc2-c2ccn3nc(NC(=O)C4CC4)cc3c2)C1 gave an inhibition of -8% (enzyme activity, inhibitor; 1 µM).
With Cc1ccc(-n2nc(C(C)(C)C)cc2NC(=O)Nc2ccc(OCCN3CCOCC3)c3ccccc23)cc1 the inhibition was 3% (enzyme activity, inhibitor; 10 µM).
Nc1ncnc2occ(-c3ccc(NC(=O)Nc4cc(C(F)(F)F)ccc4F)cc3)c12 has a remaining signal of 6.8% (cell-free assay; 20 µM).
The remaining binding of N[C@@H]1CCN(c2nccc(-c3cnn4ncccc34)n2)C1 is reported as 33% (binding; 1 µM).
For COc1cc2ncnc(Nc3ccc(Oc4ccccc4)cc3C)c2cc1OC, the inhibition was 3% (enzyme activity, inhibitor; 1 µM).
The inhibition of CCN(CC)CCNC(=O)c1c(C)[nH]c(/C=C2\C(=O)Nc3ccc(F)cc32)c1C is reported as 3% (enzyme activity, inhibitor; 0.3 µM).
N#CCCc1ccc2c(c1)-c1[nH]c3ccc([N+](=O)[O-])cc3c1CC(=O)N2 has a remaining signal of 65.3% (cell-free assay; 0.5 µM).
The remaining binding of CO[C@@H](C)c1c(Nc2ccc([C@@H](N(C)C(=O)C3CCS(=O)(=O)CC3)C(F)(F)F)cc2)cnc2cc(Cl)nn12 is reported as 76% (cell-free assay, competition with immobilised ligand; 1 µM).
With CNCc1ccc(-c2cc(-c3nc(-c4ccc(S(=O)(=O)C(C)C)cc4)cnc3N)on2)cc1 the inhibition was 1% (enzyme activity, inhibitor; 2 µM).
The remaining binding of COc1cccc(CNC(=O)c2nc3scc(COCc4ccc(C(=O)O)cc4)c3c(=O)[nH]2)c1 is reported as 100% (cell-free assay, competition with immobilised ligand; 1 µM).
With COc1cccc2c(NCc3ccccc3)nc(-n3c(N)nc4ccccc43)nc12 the inhibition was -13.3% (target engagement in cells, inhibitor, chemoproteomics; 20 mM).
COc1cc(-c2cn(C3CCc4c(F)cccc4N(CC(F)(F)F)C3=O)nn2)ccc1-n1cnc(C)c1 (stereo not drawn) gave a remaining binding of 100% (cell-free assay, competition with immobilised ligand; 1 µM).
CN(C)C1CCN(CC#Cc2nn(C3CCCC3)c3nc(NCc4ccccc4)ncc23)C1 (stereo not drawn) has an inhibition of 6% (enzyme activity, inhibitor, FRET; 10 µM).
Cc1ccc(C(=O)NCc2ccsc2)cc1C#Cc1cn(C(C)C)c2ncnc(N)c12 gave an activity vs control of 96% (enzyme activity, inhibitor; 1 µM).
The remaining activity of CC(C)(C)c1nc(-c2cccc(NS(=O)(=O)c3c(F)cccc3F)c2F)c(-c2ccnc(N)n2)s1 is reported as 100% (enzyme activity, inhibitor, radiometric; 1 µM).
The remaining binding of Cn1nc(C(=O)NCc2ccc(C(=O)O)cc2)cc1-c1ccc2[nH]ccc2c1 is reported as 80% (cell-free assay, competition with immobilised ligand; 0.1 µM).
With CNC(=O)c1cc(Oc2ccc(NC(=O)Nc3ccc(Cl)c(C(F)(F)F)c3)cc2)ccn1 the inhibition was 9% (enzyme activity, inhibitor; 10 µM).
For C[C@@H]1CN(c2cc(-c3nn(C)c4ccc(OC5(C)CC5)cc34)ncn2)C[C@H](C)O1, the remaining binding was 100% (cell-free assay, competition with immobilised ligand; 1 µM).
With Cc1sc(C(=O)NC2COC2)cc1-n1cc(NC(=O)Nc2c(F)cccc2Cl)cn1 the remaining activity was 90.8% (enzyme activity, inhibitor; 10 µM).
The remaining binding of COc1ccc2cc(OCC3(C(=O)O)CN(C(=O)c4ccc(F)cc4)C3)ccc2c1 is reported as 100% (cell-free assay, competition with immobilised ligand; 1 µM).
The remaining activity of Cc1cnc(NC2CCOCC2)nc1-n1cnc(C(=O)NC(CN)c2cc(F)cc(Cl)c2)c1 (stereo not drawn) is reported as 106% (enzyme activity, inhibitor, radiometric; 1 µM).
Cc1cc(NC(=O)c2cccc(S(F)(F)(F)(F)F)c2)cc(-n2ccn3nc(-c4cccnc4)cc23)c1 gave a remaining binding of 80.4% (cell-free assay, competition with immobilised ligand; 1 µM).
The remaining activity of Cc1ccc(Nc2nccc(N(C)c3ccc4c(C)n(C)nc4c3)n2)cc1S(N)(=O)=O is reported as 96.1% (enzyme activity; 0.5 µM).
